Reference: ChEMBL document CHEMBL1134779, “Synthesis and characterization of the antitumor activities of analogues of meridine, a marine pyridoacridine alkaloid” (J Med Chem, 2001)

Experiments:
MCF7 = test: In vitro inhibition of MCF-7 (human breast cancer) cell growth.; type: functional, cell-based
Method in brief: (§1)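 Human cancer lines from ATCC, grown at 37 °C in sealed dishes in Eagle's MEM with 5% FCS. Cells were seeded at 40000 cells/mL and plated for 24 h before drug exposure. Six concentrations from 10^-5 to 10^-10 M were tested. Growth was read by MTT reduction to formazan at 570 nm (reference 630 nm), in sextuplicate. IC50 is the concentration giving 50% growth reduction versus control.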

PC-3 = test: In vitro inhibition of PC-3 (human prostate cancer) cell growth.; type: functional, cell-based; method in brief: as §1
SW1088 (human) = test: In vitro inhibition of SW1088 (human astrocytoma) cell growth.
A-427 = test: In vitro inhibition of A-427 (human lung cancer) cell growth.; type: functional, cell-based; method in brief: as §1
[1] = In vitro inhibition of T24 (human bladder cancer) cell growth.; type: functional, cell-based; details: T-24; method in brief: as §1
HCT-15 = test: In vitro inhibition of HCT-15 (human colon cancer) cell growth.; type: functional, cell-based; method in brief: as §1
U-87 MG = test: In vitro inhibition of U-87 MG (human glioblastoma) cell growth.; type: functional, cell-based, U-87MG ATCC; method in brief: as §1
U373 MG = test: In vitro inhibition of U-373 MG (human glioblastoma) cell growth.; type: functional, cell-based, U-373MG ATCC; method in brief: as §1
T47D [2] = test: In vitro inhibition of T-47D (human breast cancer) cell growth.; type: functional, cell-based; method in brief: as §1
J82 = test: In vitro inhibition of J82 (human bladder cancer) cell growth.; type: functional, cell-based; method in brief: as §1
LoVo = test: In vitro inhibition of LoVo (human colon cancer) cell growth.; type: functional, cell-based; method in brief: as §1
A549 = test: In vitro inhibition of A549 (human lung cancer) cell growth.; type: functional, cell-based; method in brief: as §1
T47D [3] = test: Ctotoxic related antitumor activity against human cancer cell lines T-47 D; type: functional, cell-based; method in brief: as §1

IC50 (MCF7) [nM]	IC50 (PC-3) [nM]	IC50 (SW1088 (human)) [nM]	IC50 (HCT-15) [nM]	IC50 (U-87 MG) [nM]	IC50 (T47D [2]) [nM]	IC50 (LoVo) [nM]	IC50 (A549) [nM]	Compound	IC50 (A-427) [nM]	IC50 [1] [nM]	IC50 (U373 MG) [nM]	IC50 (J82) [nM]	IC50 (T47D [3]) [nM]
80	600	100	70	50	500	80	60	CN(C)c1ccnc2c1-c1nc3ccccc3c3ccnc(c13)C2=O	60	200	80	1300	
< 0.1	60	60	2	< 0.1	30	0.3	0.3	COc1ccnc2c1-c1nc3ccccc3c3ccnc(c13)C2=O	5	6	< 0.1	0.9	
3900	7300	2900	3500	800	4500	2900	2300	O=C1c2nccc(O)c2C(=O)c2c(-c3ccccc3[N+](=O)[O-])ccnc21	1200	2300	4000	5300	
30	900	60	60	40	200	40	50	O=C1c2nc(O)ccc2C(=O)c2c(-c3ccccc3NC(=O)C(F)(F)F)ccnc21	40	50	40	2100	
3100	5100	4800	500	2700	5500	5700	600	Nc1ccnc2c1C(=O)c1c(-c3ccccc3[N+](=O)[O-])ccnc1C2=O	5500	3600	3100	3000	
60	900	3800	10	50	2100	60	70	O=C1c2nccc(Cl)c2C(=O)c2c(-c3ccccc3NC(=O)C(F)(F)F)ccnc21	600	200	90	3300	
50	3100	3900	90	9	5100	50	20	COc1ccnc2c1C(=O)c1c(-c3ccccc3[N+](=O)[O-])ccnc1C2=O	700	20	30	400	
0.9	40	60	5	< 0.1	10	20	20	O=C1c2ncccc2-c2nc3ccccc3c3ccnc1c23	0.8	< 0.1	0.7	7	
90	500	80	300	70	600	90	80	Nc1ccnc2c1-c1nc3ccccc3c3ccnc(c13)C2=O	60	70	100	700	
1800	5000	5400	2800	2000	800	3900	900	O=C1c2nccc(Cl)c2C(=O)c2c(-c3ccccc3[N+](=O)[O-])ccnc21	3500	5500	4800	500	
6	60	60	8	0.9	50	7	6	O=C1c2ncccc2C(=O)c2c(-c3ccccc3NC(=O)C(F)(F)F)ccnc21	30	200	5	60	
500	1300	800	100	80		800	90	CCOC(=O)c1cnc2c(c1)C(=O)c1c(-c3ccccc3NC(=O)C(F)(F)F)ccnc1C2=O	600	600	400	5200	2600
700	5700	2800	200	70	2900	700	80	CCOC(=O)c1cnc2c(c1)-c1nc3ccccc3c3ccnc(c13)C2=O	800	900	700	5200	
90	2700	90	90	60	300	70	70	CC(=O)Nc1ccnc2c1C(=O)c1c(-c3ccccc3NC(=O)C(F)(F)F)ccnc1C2=O	60	400	90	3500	
70	4200	5500	600	70	600	90	800	O=C1c2nccc([N+](=O)[O-])c2-c2nc3ccccc3c3ccnc1c23	2400	700	90	500	
800	600	800	600	300	1200	700	600	Nc1ccnc2c1C(=O)c1c(-c3ccccc3NC(=O)C(F)(F)F)ccnc1C2=O	500	700	900	2700	
100	600	400	200	60	700	100	60	CN(C)c1ccnc2c1C(=O)c1c(-c3ccccc3NC(=O)C(F)(F)F)ccnc1C2=O	70	300	300	2000	
80	500	4300	100	20	2700	50	7	O=C1c2nccc(Cl)c2-c2nc3ccccc3c3ccnc1c23	900	90	100	90	
0.3	50	50	2	< 0.1	30	0.1	< 0.1	COc1ccnc2c1C(=O)c1c(-c3ccccc3NC(=O)C(F)(F)F)ccnc1C2=O	50	7	< 0.1	0.9	
1100	4900	3000	3600	700	4400	800	3300	O=C1c2nccc(Br)c2-c2nc3ccccc3c3ccnc1c23	700	700	900	9000	
700	600	6000	600	4700	4300	900	900	O=C1c2nccc(-c3ccccc3NC(=O)C(F)(F)F)c2C(=O)c2c([N+](=O)[O-])ccnc21	4500	5400	900	3900	

Compound	IC50 (MCF7) [nM]	IC50 (PC-3) [nM]	IC50 (SW1088 (human)) [nM]	IC50 (HCT-15) [nM]	IC50 (U-87 MG) [nM]	IC50 (T47D [2]) [nM]	IC50 (LoVo) [nM]	IC50 (A549) [nM]	IC50 (A-427) [nM]	IC50 [1] [nM]	IC50 (U373 MG) [nM]	IC50 (J82) [nM]	IC50 (T47D [3]) [nM]
O=C1c2nccc(O)c2-c2nc3ccccc3c3ccnc1c23 [MERIDINE]	90	500	2000	200	100	70	70	80	200	50	100	8200	
